In ChEMBL document CHEMBL3244360, “Usnic acid derivatives as potential antineoplastic agents” (J Med Chem, 1979):
The source made the active and inactive calls. The calls are words filed in the database; no cut-off is given here.

Columns and labels:
P388 [1] = assay: Antitumor activity against mouse P388 cells allografted in mouse assessed as host median survival time at 6 mg/kg/day, ip administered as gum acacia suspension on days 1 to 9 relative to control; format: functional; conditions: route intraperitoneal
Procedure, shortened: (§1)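 Tumored mice got the compound intraperitoneally as a gum acacia suspension once daily on days 1-9 (nine injections), with doses in (mg/kg)/day. Read-out was T/C, the median survival time of treated over control animals as a percentage. Dose-response assays were generally run in duplicate, and the highest T/C per assay is reported with its dose.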

L1210 = assay: Growth inhibition of mouse L1210 cells at 0.14 umol/ml after 23 to 46 hrs by coulter counter analysis; format: functional, cell-based
Procedure, shortened: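 L1210 cells grown in RPMI 1630 with 16.7% heat-inactivated fetal calf serum and gentamicin 40 µg/mL. Exponentially growing cells were washed and seeded at 1 × 10^5 cells/mL. Drug was added in Me2SO to a final 1.39 ± 0.17 × 10^-7 mol/mL with continuous exposure at 37 °C. Coulter counts at 23 and 46 h gave percent inhibition versus untreated control.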

[2] = Antitumor activity against mouse LCC cells allografted in mouse assessed as host median survival time at 50 mg/kg/day, ip administered as gum acacia suspension on days 1 to 9 relative to control; format: functional, Lewis lung carcinoma; conditions: route intraperitoneal; procedure, shortened: as §1
[3] = Octanol-water partition coefficient, log P of the compound by high-performance liquid chromatography; format: physicochemical
[4] = Antitumor activity against mouse LCC cells allografted in mouse assessed as host median survival time at 6 mg/kg/day, ip administered as gum acacia suspension on days 1 to 9 relative to control; format: functional, Lewis lung carcinoma; conditions: route intraperitoneal; procedure, shortened: as §1
P388 [5] = assay: Antitumor activity against mouse P388 cells allografted in mouse assessed as host median survival time at 25 mg/kg/day, ip administered as gum acacia suspension on days 1 to 9 relative to control; format: functional; conditions: route intraperitoneal; procedure, shortened: as §1
P388 [6] = assay: Antitumor activity against mouse P388 cells allografted in mouse assessed as host median survival time at 50 mg/kg/day, ip administered as gum acacia suspension on days 1 to 9 relative to control; format: functional; conditions: route intraperitoneal; procedure, shortened: as §1
P388 [7] = assay: Antitumor activity against mouse P388 cells allografted in mouse assessed as host median survival time at 12 mg/kg/day, ip administered as gum acacia suspension on days 1 to 9 relative to control; format: functional; conditions: route intraperitoneal; procedure, shortened: as §1
[8] = Antitumor activity against mouse LCC cells allografted in mouse assessed as host median survival time at 100 mg/kg/day, ip administered as gum acacia suspension on days 1 to 9 relative to control; format: functional, Lewis lung carcinoma; conditions: route intraperitoneal; procedure, shortened: as §1
[9] = Antitumor activity against mouse LCC cells allografted in mouse assessed as host median survival time at 12 mg/kg/day, ip administered as gum acacia suspension on days 1 to 9 relative to control; format: functional, Lewis lung carcinoma; conditions: route intraperitoneal; procedure, shortened: as §1
P388 [10] = assay: Antitumor activity against mouse P388 cells allografted in mouse assessed as host median survival time at 100 mg/kg/day, ip administered as gum acacia suspension on days 1 to 9 relative to control; format: functional; conditions: route intraperitoneal; procedure, shortened: as §1
P388 [11] = assay: Antitumor activity against mouse P388 cells allografted in mouse assessed as host median survival time at 200 mg/kg/day, ip administered as gum acacia suspension on days 1 to 9 relative to control; format: functional; conditions: route intraperitoneal; procedure, shortened: as §1
[12] = Antitumor activity against mouse LCC cells allografted in mouse assessed as host median survival time at 25 mg/kg/day, ip administered as gum acacia suspension on days 1 to 9 relative to control; format: functional, Lewis lung carcinoma; conditions: route intraperitoneal; procedure, shortened: as §1
[13] = Solubility of the compound in ethanol at 25 degC measured per 100 ml; format: physicochemical
[14] = Solubility of the compound in water at 25 degC measured per 100 ml; format: physicochemical; conditions: buffer
[15] = Antineoplastic activity against mouse LCC cells allografted in mouse assessed as increase in host life span at 20 to 200 mg/kg relative to control; format: functional, Lewis lung carcinoma; conditions: dose mg/kg 20-200
[16] = Antitumor activity against mouse LCC cells allografted in mouse assessed as host median survival time at 200 mg/kg/day, ip administered as gum acacia suspension on days 1 to 9 relative to control; format: functional, Lewis lung carcinoma; conditions: route intraperitoneal; procedure, shortened: as §1
[17] = Antitumor activity against mouse LCC cells allografted in mouse assessed as host median survival time at 3 mg/kg/day, ip administered as gum acacia suspension on days 1 to 9 relative to control; format: functional, Lewis lung carcinoma; conditions: route intraperitoneal; procedure, shortened: as §1

SMILES	growth inhibition (GI) (L1210)	T/C [2]	logP [3]	T/C (P388 [5])	T/C (P388 [10])	other results
CC(=O)c1c(O)c(C)c(O)c2c1OC1=CC(=O)/C(=C(\C)N)C(=O)C12C (configuration not stated)	Active	111%	3.2	–	–	T/C (P388 [1]): 107%; T/C [4]: 110%
CC(=O)C1=C(O)C=C2Oc3c(C(C)=O)c(O[C@@H]4O[C@H](CO)[C@@H](O)[C@H](O)[C@H]4O)c(C)c(O)c3C2(C)C1=O (some centres not stated)	–	–	0.56	102%	–	T/C (P388 [6]): 108%
C=C1c2c(O)c(C)c(O)c(C(C)=O)c2OC12C=C(C(=O)O)C(=O)C2 (configuration not stated)	–	127%	1.3	108%	–	T/C (P388 [7]): 112%; T/C [8]: 109%
CC(=O)c1c(O)c(C)c(O)c2c1OC1=CC(=O)c3c(C)noc3C12C (configuration not stated)	Active	–	–	–	114%	T/C [9]: 117%; T/C [4]: 112%
CC(=O)Oc1c(C)c(O)c(C(C)=O)c2c1C1(C)C(=O)C(C(C)=O)=C(O)C=C1O2 (configuration not stated)	Active	112%	2.7	–	–	T/C (P388 [11]): 113%; T/C [12]: 118%
CC(=O)C1=C(O)CC2Oc3c(C(C)=O)c(O)c(C)c(O)c3C2(C)C1=O (configuration not stated)	Active	107%	2.4	118%	128%	T/C [9]: 107%
COC12CC(O)=C(C(C)=O)C(=O)C1(C)c1c(O)c(C)c(O)c(C(C)=O)c1O2 (mixture of isomers)	Active	106%	2.3	128%	–	T/C [12]: 122%; T/C (P388 [6]): 122%
COC12CC(O)=C(C(C)=O)C(=O)C1(C)c1c(OC(C)=O)c(C)c(O)c(C(C)=O)c1O2 (mixture of isomers)	Active	108%	2.6	106%	124%	–
CC(=O)C1=C(O)C=C2Oc3c(C(C)=O)c(O)c(C)c(O)c3[C@]2(C)C1=O [(-)-USNIC ACID]	Active	–	2.88	–	141%	solubility [13]: 20 mg; solubility [14]: < 10 mg; Activity [15]: 35%
CC(=O)c1c(O)c(C)c(O)c2c1OC1=Cc3c(c(C)nn3-c3ccccc3)C(=O)C12C (configuration not stated)	Active	–	3.2	–	–	T/C (P388 [1]): 122%; T/C (P388 [11]): 110%; T/C [12]: 111%; T/C [8]: 108%
CC(=O)c1c(O[C@@H]2O[C@H](CO)[C@@H](O)[C@H](O)[C@H]2O)c(C)c(O)c2c1OC1=CC(=O)/C(=C(/C)N)C(=O)C12C (some centres not stated)	–	–	–	108%	–	T/C (P388 [7]): 104%
CC(=O)c1c(O)c(C)c(O)c2c1OC1=Cc3onc(C)c3C(=O)C12C (configuration not stated)	–	111%	–	–	104%	–
CC(=O)c1c(O)c(C)c(O)c2c1OC1=Cc3c(c(C)nn3C)C(=O)C12C (configuration not stated)	Active	–	2.8	–	–	T/C [16]: 112%; T/C [9]: 103%; T/C (P388 [6]): 118%
CC(=O)Oc1c(C)c(OC(C)=O)c2c(c1C(C)=O)OC1CC(=O)C(C(C)=O)=C(O)C21C (mixture of isomers)	Active	114%	2.3	108%	–	T/C [17]: 104%; T/C (P388 [6]): 112%
CC(=O)Oc1c(C)c(OC(C)=O)c2c(c1C(C)=O)OC1=CC(O)=C(C(C)=O)C(=O)C12C (configuration not stated)	Active	–	2.5	–	–	T/C (P388 [1]): 115%; T/C (P388 [11]): 144%; T/C [9]: 117%; T/C [4]: 111%
